What was measured:
[1] = biological target: Platelet-derived growth factor receptor beta (Homo sapiens, UniProt P09619); experiment: Inhibition of N-terminal GST tagged human PDGFRbeta (557 to 1106 end residues) cytoplasmic domain expressed in baculovirus expression system preincubated for 10 mins followed by fluorescein amidite-labelled peptide substrate addition measured after 1 hr by mobility shift assay
How it was run: (§1)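 Enzyme and compound were preincubated for 10 min at room temperature. FAM-labelled peptide plus ATP was then added and reacted 1 h at 28°C, stopped with EDTA buffer, and run in duplicate. Inhibition = (max − conversion)/(max − min) × 100.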

A549 = experiment: Antiproliferative activity against human A549 cells after 72 hrs by MTT assay; format: functional, cell-based; conditions: A549, 72 h
MCF7 [2] = experiment: Antiproliferative activity against human MCF7 cells after 72 hrs by MTT assay; format: functional, cell-based; conditions: MCF7, 72 h
HT-29 [3] = experiment: Antiproliferative activity against human HT-29 cells after 72 hrs by MTT assay; format: functional, cell-based; conditions: HT-29, 72 h
HEK-293T = experiment: Cytotoxicity against HEK293T cells assessed as reduction in cell viability at 10 uM after 72 hrs by MTT assay; format: cell-based; conditions: human
How it was run: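 HEK293T cells, about 4 × 10^3 per well, were grown in MEM with 10% FBS at 37°C in 5% CO2 for 24 h. Cells were then exposed to compound for 72 h. MTT was added at 5 µg/mL final for 4 h at 37°C and the formazan dissolved in DMSO. Absorbance was read at 492 nm with 630 nm as reference.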

HUVEC [4] = experiment: Induction of apoptosis in HUVEC assessed as early apoptotic cells at 0.3 uM measured after 48 hrs by Annexin-V-FITC/propidium iodide staining based flow cytometry (reference value: 1.78 %); format: functional, Homo sapiens
HUVEC [5] = experiment: Induction of apoptosis in HUVEC assessed as late apoptotic cells at 0.3 uM measured after 48 hrs by Annexin-V-FITC/propidium iodide staining based flow cytometry (reference value: 5.79 %); format: functional, Homo sapiens
HUVEC [6] = experiment: Induction of apoptosis in HUVEC assessed as early apoptotic cells at 1 uM measured after 48 hrs by Annexin-V-FITC/propidium iodide staining based flow cytometry (reference value: 1.78 %); format: functional, Homo sapiens
HUVEC [7] = experiment: Induction of apoptosis in HUVEC assessed as late apoptotic cells at 1 uM measured after 48 hrs by Annexin-V-FITC/propidium iodide staining based flow cytometry (reference value: 5.79 %); format: functional, Homo sapiens
HUVEC [8] = experiment: Induction of apoptosis in HUVEC assessed as early apoptotic cells at 3 uM measured after 48 hrs by Annexin-V-FITC/propidium iodide staining based flow cytometry (reference value: 1.78 %); format: functional, Homo sapiens
HUVEC [9] = experiment: Induction of apoptosis in HUVEC assessed as late apoptotic cells at 3 uM measured after 48 hrs by Annexin-V-FITC/propidium iodide staining based flow cytometry (reference value: 5.79 %); format: functional, Homo sapiens
HT-29 [10] = experiment: Induction of apoptosis in human HT-29 cells assessed as early apoptotic cells at 0.3 uM measured after 48 hrs by Annexin-V-FITC/propidium iodide staining based flow cytometry (reference value: 0.99 %); format: functional
HT-29 [11] = experiment: Induction of apoptosis in human HT-29 cells assessed as late apoptotic cells at 0.3 uM measured after 48 hrs by Annexin-V-FITC/propidium iodide staining based flow cytometry (reference value: 10.60 %); format: functional
HT-29 [12] = experiment: Induction of apoptosis in human HT-29 cells assessed as early apoptotic cells at 1 uM measured after 48 hrs by Annexin-V-FITC/propidium iodide staining based flow cytometry (reference value: 0.99 %); format: functional
HT-29 [13] = experiment: Induction of apoptosis in human HT-29 cells assessed as late apoptotic cells at 1 uM measured after 48 hrs by Annexin-V-FITC/propidium iodide staining based flow cytometry (reference value: 10.60 %); format: functional
HT-29 [14] = experiment: Induction of apoptosis in human HT-29 cells assessed as early apoptotic cells at 3 uM measured after 48 hrs by Annexin-V-FITC/propidium iodide staining based flow cytometry (reference value: 0.99 %); format: functional
HT-29 [15] = experiment: Induction of apoptosis in human HT-29 cells assessed as late apoptotic cells at 3 uM measured after 48 hrs by Annexin-V-FITC/propidium iodide staining based flow cytometry (reference value: 10.60 %); format: functional
MCF7 [16] = experiment: Induction of apoptosis in human MCF7 cells assessed as early apoptotic cells at 0.3 uM measured after 48 hrs by Annexin-V-FITC/propidium iodide staining based flow cytometry (reference value: 1.32 %); format: functional
MCF7 [17] = experiment: Induction of apoptosis in human MCF7 cells assessed as late apoptotic cells at 0.3 uM measured after 48 hrs by Annexin-V-FITC/propidium iodide staining based flow cytometry (reference value: 13.68 %); format: functional
MCF7 [18] = experiment: Induction of apoptosis in human MCF7 cells assessed as early apoptotic cells at 1 uM measured after 48 hrs by Annexin-V-FITC/propidium iodide staining based flow cytometry (reference value: 1.32 %); format: functional
MCF7 [19] = experiment: Induction of apoptosis in human MCF7 cells assessed as late apoptotic cells at 1 uM measured after 48 hrs by Annexin-V-FITC/propidium iodide staining based flow cytometry (reference value: 13.68 %); format: functional
MCF7 [20] = experiment: Induction of apoptosis in human MCF7 cells assessed as early apoptotic cells at 3 uM measured after 48 hrs by Annexin-V-FITC/propidium iodide staining based flow cytometry (reference value: 1.32 %); format: functional
MCF7 [21] = experiment: Induction of apoptosis in human MCF7 cells assessed as late apoptotic cells at 3 uM measured after 48 hrs by Annexin-V-FITC/propidium iodide staining based flow cytometry (reference value: 13.68 %); format: functional
HUVEC [22] = experiment: Induction of apoptosis in HUVEC measured after 48 hrs by Annexin-V-FITC/propidium iodide staining based flow cytometry; format: functional, cell-based; conditions: Homo sapiens
[23] = biological target: Fibroblast growth factor receptor 1 (Homo sapiens, UniProt P11362); experiment: Inhibition of N-terminal GST tagged human FGFR1 (398 to 822 end residues) cytoplasmic domain expressed in baculovirus expression system preincubated for 10 mins followed by fluorescein amidite-labelled peptide substrate addition measured after 1 hr by mobility shift assay
Sequence of Fibroblast growth factor receptor 1 (P11362 whole entry, the tested form may be a part): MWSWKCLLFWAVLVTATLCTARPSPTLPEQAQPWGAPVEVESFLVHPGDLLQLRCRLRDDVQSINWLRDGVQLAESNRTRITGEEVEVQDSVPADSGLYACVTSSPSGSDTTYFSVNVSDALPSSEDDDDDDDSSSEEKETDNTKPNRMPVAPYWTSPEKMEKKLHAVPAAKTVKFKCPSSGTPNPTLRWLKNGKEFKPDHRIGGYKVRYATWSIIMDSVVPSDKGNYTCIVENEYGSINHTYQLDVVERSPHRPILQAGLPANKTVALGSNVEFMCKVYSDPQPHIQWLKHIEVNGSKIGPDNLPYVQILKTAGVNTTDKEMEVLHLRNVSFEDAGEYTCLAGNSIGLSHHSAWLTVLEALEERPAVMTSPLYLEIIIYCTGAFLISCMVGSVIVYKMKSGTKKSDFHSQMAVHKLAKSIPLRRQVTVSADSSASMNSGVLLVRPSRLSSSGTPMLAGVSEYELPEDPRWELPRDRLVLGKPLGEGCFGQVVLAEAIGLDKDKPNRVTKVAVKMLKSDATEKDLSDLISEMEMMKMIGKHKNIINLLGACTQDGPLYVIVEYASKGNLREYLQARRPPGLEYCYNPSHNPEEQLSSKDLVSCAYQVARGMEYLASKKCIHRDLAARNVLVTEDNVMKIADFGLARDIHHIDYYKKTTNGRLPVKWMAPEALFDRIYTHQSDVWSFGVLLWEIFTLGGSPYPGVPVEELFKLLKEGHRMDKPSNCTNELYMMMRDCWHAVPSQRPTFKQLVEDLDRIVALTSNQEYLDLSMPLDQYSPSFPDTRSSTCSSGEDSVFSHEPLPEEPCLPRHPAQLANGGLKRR

[24] = biological target: T1, Vascular endothelial growth factor receptor 2 (Homo sapiens, UniProt P35968); experiment: (§2) Inhibition of N-terminal biotinylated DYKDDDDK tagged human VEGFR2 (790 to 1356 end residues) cytoplasmic domain expressed in baculovirus expression system preincubated for 10 mins followed by fluorescein amidite-labelled peptide substrate addition measured after 1 hr by mobility shift assay
T1 sequence (P35968 whole entry, the tested form may be a part): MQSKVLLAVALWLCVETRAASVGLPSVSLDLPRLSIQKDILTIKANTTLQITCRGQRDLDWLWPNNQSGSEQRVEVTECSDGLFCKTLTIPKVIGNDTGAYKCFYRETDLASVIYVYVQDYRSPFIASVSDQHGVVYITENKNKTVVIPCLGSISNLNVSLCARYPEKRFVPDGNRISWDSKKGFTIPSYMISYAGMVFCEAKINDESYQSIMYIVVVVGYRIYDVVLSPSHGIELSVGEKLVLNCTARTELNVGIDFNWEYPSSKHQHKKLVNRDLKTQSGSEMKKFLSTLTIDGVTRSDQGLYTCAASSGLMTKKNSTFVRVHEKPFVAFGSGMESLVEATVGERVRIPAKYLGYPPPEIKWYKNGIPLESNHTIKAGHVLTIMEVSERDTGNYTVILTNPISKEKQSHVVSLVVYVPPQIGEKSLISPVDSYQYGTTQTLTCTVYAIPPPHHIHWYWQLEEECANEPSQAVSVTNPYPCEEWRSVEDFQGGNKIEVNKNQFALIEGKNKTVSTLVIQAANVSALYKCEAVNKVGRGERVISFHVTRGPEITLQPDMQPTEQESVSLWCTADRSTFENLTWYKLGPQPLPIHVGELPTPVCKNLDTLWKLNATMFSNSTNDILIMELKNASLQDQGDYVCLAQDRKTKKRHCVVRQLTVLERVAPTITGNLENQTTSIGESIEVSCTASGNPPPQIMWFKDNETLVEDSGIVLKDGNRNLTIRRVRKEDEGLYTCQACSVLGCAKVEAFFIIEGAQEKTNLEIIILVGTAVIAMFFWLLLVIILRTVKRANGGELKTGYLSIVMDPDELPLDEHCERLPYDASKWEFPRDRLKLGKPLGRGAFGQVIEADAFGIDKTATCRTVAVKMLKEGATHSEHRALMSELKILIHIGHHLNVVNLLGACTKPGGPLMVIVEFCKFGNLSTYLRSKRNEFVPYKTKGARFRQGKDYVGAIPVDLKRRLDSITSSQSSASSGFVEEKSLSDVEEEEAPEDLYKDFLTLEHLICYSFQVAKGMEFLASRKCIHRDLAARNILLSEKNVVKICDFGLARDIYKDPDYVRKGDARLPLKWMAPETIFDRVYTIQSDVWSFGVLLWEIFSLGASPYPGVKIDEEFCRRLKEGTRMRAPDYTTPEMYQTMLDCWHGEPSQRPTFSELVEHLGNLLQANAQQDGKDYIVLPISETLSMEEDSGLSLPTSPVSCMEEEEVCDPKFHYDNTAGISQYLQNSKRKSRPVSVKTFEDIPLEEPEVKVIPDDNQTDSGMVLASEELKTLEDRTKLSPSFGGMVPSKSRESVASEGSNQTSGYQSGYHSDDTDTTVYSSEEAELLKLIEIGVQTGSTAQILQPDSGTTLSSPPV

[25] = biological target: T1, Vascular endothelial growth factor receptor 2; experiment: as §2, with “system at 1 uM” for “system”, “assay relative to control” for “assay”; how it was run: as §1

Sequence of Platelet-derived growth factor receptor beta (P09619 whole entry, the tested form may be a part): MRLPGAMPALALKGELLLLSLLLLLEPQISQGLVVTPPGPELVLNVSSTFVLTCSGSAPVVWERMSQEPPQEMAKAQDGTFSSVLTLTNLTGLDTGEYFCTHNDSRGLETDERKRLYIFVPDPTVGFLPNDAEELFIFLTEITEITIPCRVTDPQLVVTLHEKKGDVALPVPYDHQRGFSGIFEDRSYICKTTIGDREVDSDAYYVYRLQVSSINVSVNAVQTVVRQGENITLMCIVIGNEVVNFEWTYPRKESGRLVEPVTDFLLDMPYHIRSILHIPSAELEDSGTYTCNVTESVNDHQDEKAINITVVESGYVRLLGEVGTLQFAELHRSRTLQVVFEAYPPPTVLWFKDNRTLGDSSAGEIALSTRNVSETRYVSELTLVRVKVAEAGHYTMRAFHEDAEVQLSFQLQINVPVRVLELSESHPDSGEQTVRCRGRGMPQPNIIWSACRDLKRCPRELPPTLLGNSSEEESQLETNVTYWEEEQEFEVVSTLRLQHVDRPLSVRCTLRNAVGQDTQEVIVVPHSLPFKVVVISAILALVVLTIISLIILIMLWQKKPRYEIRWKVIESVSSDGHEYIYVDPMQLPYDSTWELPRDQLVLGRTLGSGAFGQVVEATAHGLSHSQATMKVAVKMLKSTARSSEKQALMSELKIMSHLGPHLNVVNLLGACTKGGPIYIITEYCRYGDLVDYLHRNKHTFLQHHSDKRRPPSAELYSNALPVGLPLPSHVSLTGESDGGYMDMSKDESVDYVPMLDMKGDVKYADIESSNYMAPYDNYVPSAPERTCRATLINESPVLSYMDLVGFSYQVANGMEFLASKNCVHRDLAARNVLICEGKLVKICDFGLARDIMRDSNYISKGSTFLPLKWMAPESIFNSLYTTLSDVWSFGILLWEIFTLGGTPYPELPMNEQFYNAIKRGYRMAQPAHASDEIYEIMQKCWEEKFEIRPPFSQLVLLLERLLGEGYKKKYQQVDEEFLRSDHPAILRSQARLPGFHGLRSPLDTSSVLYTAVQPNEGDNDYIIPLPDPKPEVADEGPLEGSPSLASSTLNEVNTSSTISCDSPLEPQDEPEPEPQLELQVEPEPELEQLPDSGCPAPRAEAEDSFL

COC(=O)c1ccc2c(c1)NC(=O)/C2=C(\Nc1ccc2[nH]c(CN3CCN(C)CC3)cc2c1)c1ccccc1
IC50 [1]: 0.0927 µM | IC50 (A549): 39.1 µM | IC50 (MCF7 [2]): 3.27 µM | IC50 (HT-29 [3]): 0.32 µM

COC(=O)c1ccc2c(c1)NC(=O)/C2=C(\Nc1ccc2[nH]c(CN(C)C)cc2c1)c1ccccc1
IC50 (A549): 16.4 µM | IC50 (MCF7 [2]): 2.32 µM | IC50 (HT-29 [3]): 0.98 µM

COC(=O)c1ccc2c(c1)NC(=O)/C2=C(\Nc1ccc2c(c1)nc(CN(C)C)n2C)c1ccccc1
IC50 [1]: 0.0455 µM | IC50 (A549): > 100 µM | IC50 (MCF7 [2]): > 100 µM | IC50 (HT-29 [3]): 89.9 µM

COC(=O)c1ccc2c(c1)NC(=O)/C2=C(\Nc1ccc2[nH]c(C(=O)N3CCN(C)CC3)cc2c1)c1ccccc1
IC50 [1]: 0.022 µM | IC50 (A549): 2.99 µM | IC50 (MCF7 [2]): 1.56 µM | IC50 (HT-29 [3]): 1.17 µM | Activity (HEK-293T): Non-Toxic | Activity (HUVEC [4]): 5.68% | Activity (HUVEC [5]): 17.62% | Activity (HUVEC [6]): 3.97% | Activity (HUVEC [7]): 77.6% | Activity (HUVEC [8]): 1.51% | Activity (HUVEC [9]): 93.77% | Activity (HT-29 [10]): 2.31% | Activity (HT-29 [11]): 14.15% | Activity (HT-29 [12]): 0.44% | Activity (HT-29 [13]): 74.82% | Activity (HT-29 [14]): 0.05% | Activity (HT-29 [15]): 98.81% | Activity (MCF7 [16]): 1.27% | Activity (MCF7 [17]): 18.25% | Activity (MCF7 [18]): 0.65% | Activity (MCF7 [19]): 34.43% | Activity (MCF7 [20]): 0.28% | Activity (MCF7 [21]): 94.04% | Activity (HUVEC [22]): Dose-dependent effect | IC50 [23]: 1.51 µM

COC(=O)c1ccc2c(c1)NC(=O)/C2=C(\Nc1ccc2[nH]cc(CN(C)C)c2c1)c1ccccc1
IC50 [24]: > 1 µM | IC50 [1]: 0.0607 µM | IC50 (A549): 2.27 µM | IC50 (MCF7 [2]): 3.94 µM | IC50 (HT-29 [3]): 0.13 µM

CCn1c(C(=O)N2CCN(C)CC2)cc2cc(N/C(=C3\C(=O)Nc4cc(C(=O)OC)ccc43)c3ccccc3)ccc21
IC50 [1]: 0.039 µM | IC50 (A549): 11.9 µM | IC50 (HT-29 [3]): 2.19 µM

COC(=O)c1ccc2c(c1)NC(=O)/C2=C(\Nc1ccc2c(c1)nc(CN1CCN(C)CC1)n2C)c1ccccc1
IC50 [1]: 0.061 µM | IC50 (A549): 40.5 µM | IC50 (MCF7 [2]): 22.5 µM | IC50 (HT-29 [3]): 0.7 µM

COC(=O)c1ccc2c(c1)NC(=O)/C2=C(\Nc1ccc2c(c1)c(CN1CCN(C)CC1)cn2C)c1ccccc1
IC50 [24]: > 1 µM | IC50 [1]: 0.0917 µM | IC50 (A549): 6.15 µM | IC50 (MCF7 [2]): 4.01 µM | IC50 (HT-29 [3]): 0.87 µM

COC(=O)c1ccc2c(c1)NC(=O)/C2=C(\Nc1ccc2[nH]c(C(=O)N(C)C)cc2c1)c1ccccc1
IC50 [24]: > 1 µM | IC50 (A549): > 100 µM | IC50 (HT-29 [3]): > 100 µM

COC(=O)c1ccc2c(c1)NC(=O)/C2=C(\Nc1ccc2c(c1)cc(C(=O)N1CCN(C)CC1)n2C)c1ccccc1
IC50 [1]: 0.0442 µM | IC50 (A549): 75.2 µM | IC50 (HT-29 [3]): 1.1 µM

CCn1cc(CN(C)C)c2cc(N/C(=C3\C(=O)Nc4cc(C(=O)OC)ccc43)c3ccccc3)ccc21
IC50 [1]: 0.0343 µM | IC50 (A549): 7.63 µM | IC50 (MCF7 [2]): 5.53 µM | IC50 (HT-29 [3]): 6.79 µM

COC(=O)c1ccc2c(c1)NC(=O)/C2=C(\Nc1ccc2nc(CN(C)C)oc2c1)c1ccccc1
IC50 [24]: > 1 µM | IC50 [1]: > 0.5 µM | IC50 (A549): > 100 µM

COC(=O)c1ccc2c(c1)NC(=O)/C2=C(\Nc1ccc2[nH]cc(CN3CCN(C)CC3)c2c1)c1ccccc1
inhibition [25]: 59% | IC50 [1]: 0.135 µM | IC50 (A549): 7.4 µM

COC(=O)c1ccc2c(c1)NC(=O)/C2=C(\Nc1ccc2nc(CN3CCN(C)CC3)oc2c1)c1ccccc1
inhibition [25]: 79% | IC50 [1]: 0.116 µM | IC50 (A549): > 100 µM

COC(=O)c1ccc2c(c1)NC(=O)/C2=C(\Nc1ccc2c(c1)c(CN(C)C)cn2C)c1ccccc1
IC50 [1]: 0.0646 µM | IC50 (A549): 6.01 µM | IC50 (MCF7 [2]): 2.28 µM | IC50 (HT-29 [3]): 0.46 µM

COC(=O)c1ccc2c(c1)NC(=O)/C2=C(\Nc1ccc(N(C)C(=O)CN2CCN(C)CC2)cc1)c1ccccc1 [NINTEDANIB]
IC50 (A549): 22.6 µM | IC50 (MCF7 [2]): 8.28 µM | IC50 (HT-29 [3]): 0.83 µM

COC(=O)c1ccc2c(c1)NC(=O)/C2=C(\Nc1ccc2[nH]cc(CN3CCOCC3)c2c1)c1ccccc1
IC50 [1]: 0.242 µM

COC(=O)c1ccc2c(c1)NC(=O)/C2=C(\Nc1ccc2c(c1)c(CN(C)C)cn2C(C)C)c1ccccc1
IC50 [1]: 0.0492 µM | IC50 (A549): 4.32 µM | IC50 (MCF7 [2]): 5.67 µM | IC50 (HT-29 [3]): 0.25 µM

Source: ChEMBL document CHEMBL4130391, “Novel methyl indolinone-6-carboxylates containing an indole moiety as angiokinase inhibitors” (Eur J Med Chem, 2017)
